In assay [1] the test system is MCF7. Briefly: Cytotoxicity against ER positive human MCF7 cells assessed as reduction in cell viability measured after 24 hrs by Alamar blue assay. It counts as functional, cell-based. Conditions: MCF7, 24 h. A digest of the protocol:
(§1)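 Cells in 96-well culture plates, in triplicate. Viability taken 24 h after treatment with Alamar Blue redox dye. Fluorescence read at 560/12 nm excitation and 590 nm emission, at time zero and 4 h after dye addition.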

The subject of assay [2] is Pseudomonas aeruginosa. The assay can be described thus: Antimicrobial activity against Pseudomonas aeruginosa ATCC 14210 up to 128 uM measured after 22 hrs by CLSI protocol based microbroth dilution assay. It is filed as functional, organism-based. Conditions: dose microM <=128, time 22.0 hrs. The procedure, abridged: (§2)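 96-well microbroth dilution run to CLSI standards. OD 600 nm read at time zero and at the end, after 22 h incubation at 37 °C, to give growth inhibition.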
For orientation: Broth dilution looks for growth in wells or tubes with falling amounts of substance.

The test system of assay [3] is Keratinocyte. The assay can be described thus: Cytotoxicity against human epidermal keratinocytes assessed as reduction in cell viability measured after 24 hrs by Alamar blue assay. It counts as cell-based. A digest of the protocol:
as §1

Assay [4] concerns Candida albicans. Briefly: Antifungal activity against Candida albicans ATCC 14035 up to 128 uM measured after 22 hrs by CLSI protocol based microbroth dilution assay. It counts as functional, organism-based. Conditions: dose microM <=128, time 22.0 hrs. The procedure, abridged: as §2
For assay [5], the system named is Staphylococcus warneri. The assay can be described thus: Antimicrobial activity against Staphylococcus warneri ATCC 17917 up to 128 uM measured after 22 hrs by CLSI protocol based microbroth dilution assay. It counts as functional, organism-based. Conditions: dose microM <=128, time 22.0 hrs. A digest of the protocol:
as §2

Assay [6] relates to Enterococcus faecium. The assay can be described thus: Antimicrobial activity against vancomycin-resistant Enterococcus faecium EF379 up to 128 uM measured after 22 hrs by CLSI protocol based microbroth dilution assay. Conditions: dose microM <=128, time 22.0 hrs. It is filed as functional, organism-based. The procedure, abridged:
(§3)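 CLSI broth microdilution in 96-well format. Growth inhibition was read as absorbance at 600 nm at time zero and after 22 h incubation at 37 °C.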

Assay [7] concerns Staphylococcus aureus. The assay can be described thus: Antimicrobial activity against methicillin-resistant Staphylococcus aureus ATCC 33591 up to 128 uM measured after 22 hrs by CLSI protocol based microbroth dilution assay. It is filed as functional, organism-based. Conditions: dose microM <=128, time 22.0 hrs. The procedure, abridged:
as §3

Assay [8] can be described thus: Cytotoxicity against ER negative human HTB26 cells assessed as reduction in cell viability measured after 24 hrs by Alamar blue assay. It is filed as functional, cell-based. Conditions: HTB26, 24 h. The procedure, abridged: as §1
On the technique in general: Resazurin is reduced to fluorescent resorufin, in cell work by metabolically active cells.

The source made the active and inactive calls. The rule behind the calls is not given here. Where a SMILES comes first, the peptide text is derived from it. [ ]: non-standard residue; d: D form. NMeF = CN[C@@H](Cc1ccccc1)C(=O)O; NMeT = CN[C@H](C(=O)O)[C@@H](C)O; NMeV = CN[C@H](C(=O)O)C(C)C A value given as a limit tells only on which side of the number the result lay.

What is called IC50 is the concentration that gives 50% inhibition. For the compound `CC[C@@H](C)[C@@H]1NC(=O)CNC(=O)[C@H](Cc2ccccc2)N(C)C(=O)[C@H](C(C)C)NC(=O)[C@H]([C@@H](C)O)N(C)C(=O)[C@H](CC(C)C)NC(=O)CNC(=O)[C@H](C(C)C)N(C)C(=O)[C@H](C(C)C)NC(=O)[C@H](CO)NC1=O`, the concentration for half-maximal inhibition (IC50) in assay [1], in assay [3] and in assay [8] was above 10 µM each time. Also, the result in assay [2], in assay [4], in assay [5], in assay [6] and in assay [7] was inactive.

With `CC[C@H](C)[C@@H]1NC(=O)CNC(=O)[C@H](Cc2ccccc2)N(C)C(=O)[C@H]([C@@H](C)CC)NC(=O)[C@H]([C@@H](C)O)N(C)C(=O)[C@H](CC(C)C)NC(=O)CNC(=O)[C@H](C(C)C)N(C)C(=O)[C@H]([C@@H](C)CC)NC(=O)[C@H](CO)NC1=O` (cyclo(GISI[NMeV]GL[NMeT]I[NMeF])), the IC50 in assay [1], in assay [3] and in assay [8] was above 10 µM each time. Moreover, the outcome in assay [2], in assay [4], in assay [5], in assay [6] and in assay [7] was inactive.

With `CC[C@H](C)[C@@H]1NC(=O)CNC(=O)[C@H](Cc2ccccc2)N(C)C(=O)[C@H]([C@@H](C)CC)NC(=O)[C@H]([C@@H](C)O)N(C)C(=O)[C@H](CC(C)C)NC(=O)CNC(=O)[C@H](C(C)C)N(C)C(=O)[C@H](C(C)C)NC(=O)[C@H](CO)NC1=O` (cyclo(GISV[NMeV]GL[NMeT]I[NMeF])), the half-maximal inhibitory concentration (IC50) in assay [1], in assay [3] and in assay [8] was above 10 µM each time. Moreover, the result in assay [2], in assay [4], in assay [5], in assay [6] and in assay [7] was inactive.

As for `CC(C)C[C@@H]1NC(=O)CNC(=O)[C@H](C(C)C)N(C)C(=O)[C@H](C(C)C)NC(=O)[C@H](CO)NC(=O)[C@H](C(C)C)NC(=O)CNC(=O)[C@H](Cc2ccccc2)N(C)C(=O)[C@H](C(C)C)NC(=O)[C@H]([C@@H](C)O)N(C)C1=O` (cyclo(GL[NMeT]V[NMeF]GVSV[NMeV])), the IC50 in assay [1], in assay [3] and in assay [8] was above 10 µM in each case. In addition, the outcome in assay [2], in assay [4], in assay [5], in assay [6] and in assay [7] was inactive.
